From ChEMBL document CHEMBL1770143, “Biological evaluation of 3'-O-alkylated analogs of salacinol, the role of hydrophobic alkyl group at 3' position in the side chain on the α-glucosidase inhibitory activity” (Bioorg Med Chem Lett, 2011)

Key:
[1] = target: T1, Sucrase-isomaltase, intestinal (Rattus norvegicus, UniProt P23739); assay: Inhibition of rat small intestinal isomaltase after 30 mins by glucose-oxidase method
How it was run: (§1)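 Enzyme source was rat small-intestinal brush border membrane vesicles suspended in 0.1 M maleate buffer, pH 6.0. Substrate solutions, prior to mixing, were maltose 74 mM (maltase), sucrose 74 mM (sucrase) and isomaltose 7.4 mM (isomaltase). Substrate, inhibitor and enzyme were incubated at 37 °C for 30 min, then stopped by 2 min boiling. Released glucose was measured by glucose oxidase. Final DMSO was 2.5%.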

[2] = target: T1, Sucrase-isomaltase, intestinal; assay: Inhibition of rat small intestinal sucrase after 30 mins by glucose-oxidase method; how it was run: as §1
[3] = target: T1, Sucrase-isomaltase, intestinal; assay: Competitive inhibition of rat intestinal isomaltase
[4] = target: T1, Sucrase-isomaltase, intestinal; assay: Competitive inhibition of rat intestinal sucrase

T1 sequence (P23739 1-1013 limits assumed): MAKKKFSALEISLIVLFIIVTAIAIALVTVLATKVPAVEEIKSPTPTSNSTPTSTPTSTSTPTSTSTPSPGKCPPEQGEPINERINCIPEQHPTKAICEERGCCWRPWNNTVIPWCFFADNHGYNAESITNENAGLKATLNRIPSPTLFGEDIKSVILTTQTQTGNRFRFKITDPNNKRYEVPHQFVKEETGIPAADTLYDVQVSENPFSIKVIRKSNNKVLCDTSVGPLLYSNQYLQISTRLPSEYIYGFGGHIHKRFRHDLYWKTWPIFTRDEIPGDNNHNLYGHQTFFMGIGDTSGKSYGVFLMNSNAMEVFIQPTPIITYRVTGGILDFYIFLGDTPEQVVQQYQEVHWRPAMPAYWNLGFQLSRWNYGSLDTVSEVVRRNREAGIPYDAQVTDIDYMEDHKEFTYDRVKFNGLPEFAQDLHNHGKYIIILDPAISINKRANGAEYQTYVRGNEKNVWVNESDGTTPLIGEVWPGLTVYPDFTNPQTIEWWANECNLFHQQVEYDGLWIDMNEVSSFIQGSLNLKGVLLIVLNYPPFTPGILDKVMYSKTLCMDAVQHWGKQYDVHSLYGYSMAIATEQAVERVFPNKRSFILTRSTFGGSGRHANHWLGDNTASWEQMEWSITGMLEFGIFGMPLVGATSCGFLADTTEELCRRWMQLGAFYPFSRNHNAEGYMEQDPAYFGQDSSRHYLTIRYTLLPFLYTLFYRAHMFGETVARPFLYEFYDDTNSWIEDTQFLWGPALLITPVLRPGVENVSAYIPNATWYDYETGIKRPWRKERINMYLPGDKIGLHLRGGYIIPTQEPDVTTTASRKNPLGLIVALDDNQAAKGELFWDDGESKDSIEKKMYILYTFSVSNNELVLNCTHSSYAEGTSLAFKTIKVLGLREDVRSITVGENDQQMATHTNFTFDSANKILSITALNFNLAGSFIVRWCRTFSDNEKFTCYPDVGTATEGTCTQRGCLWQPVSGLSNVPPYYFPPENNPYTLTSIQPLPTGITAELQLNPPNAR
T1 sequence (P23739 1014-1841 limits assumed): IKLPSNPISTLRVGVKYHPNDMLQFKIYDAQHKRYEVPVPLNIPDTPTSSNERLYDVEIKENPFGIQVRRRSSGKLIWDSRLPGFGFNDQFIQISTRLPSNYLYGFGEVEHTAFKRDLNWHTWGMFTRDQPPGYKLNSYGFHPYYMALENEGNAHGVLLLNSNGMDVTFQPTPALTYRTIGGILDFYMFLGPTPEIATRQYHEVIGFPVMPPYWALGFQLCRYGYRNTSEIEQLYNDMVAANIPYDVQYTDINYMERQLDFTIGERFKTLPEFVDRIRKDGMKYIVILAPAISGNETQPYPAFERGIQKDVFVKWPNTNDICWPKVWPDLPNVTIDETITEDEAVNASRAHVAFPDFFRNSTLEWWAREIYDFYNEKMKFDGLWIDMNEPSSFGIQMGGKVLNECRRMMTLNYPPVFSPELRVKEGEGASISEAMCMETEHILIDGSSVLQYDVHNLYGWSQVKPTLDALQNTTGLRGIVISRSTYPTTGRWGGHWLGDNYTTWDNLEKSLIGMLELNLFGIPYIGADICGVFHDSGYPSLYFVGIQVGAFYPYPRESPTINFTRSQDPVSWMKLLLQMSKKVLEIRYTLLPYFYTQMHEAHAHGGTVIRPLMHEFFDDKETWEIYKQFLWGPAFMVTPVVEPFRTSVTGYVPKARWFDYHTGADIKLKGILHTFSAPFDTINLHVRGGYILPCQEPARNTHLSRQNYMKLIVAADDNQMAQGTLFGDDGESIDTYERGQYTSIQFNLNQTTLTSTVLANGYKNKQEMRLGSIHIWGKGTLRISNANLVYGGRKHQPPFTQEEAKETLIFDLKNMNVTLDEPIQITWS

Row | SMILES | IC50 [1] | IC50 [2] | Ki [3] | Ki [4]
1 | CO[C@@H](CO)[C@H](O)C[S+]1C[C@@H](O)[C@H](O)[C@H]1CO (single isomer, unassigned) | 390 nM | 460 nM | – | –
2 | CCCCCCCCCCCCCO[C@@H](CO)[C@H](O)C[S+]1C[C@@H](O)[C@H](O)[C@H]1CO (single isomer, unassigned) | 950 nM | 1300 nM | – | –
3 | O=S(=O)([O-])O[C@@H](CO)[C@H](O)C[S@+]1C[C@@H](O)[C@H](O)[C@H]1CO [SALACINOL] | – | – | 1410 nM | 957 nM

Further compounds by falling IC50 [2], results first:

Row | IC50 [1] | IC50 [2] | Ki [3] | Ki [4] | SMILES
4 | – | 320 nM | – | – | OC[C@H](OCc1ccccc1)[C@H](O)C[S+]1C[C@@H](O)[C@H](O)[C@H]1CO (single isomer, unassigned)
5 | 270 nM | 120 nM | – | – | CCO[C@@H](CO)[C@H](O)C[S+]1C[C@@H](O)[C@H](O)[C@H]1CO (single isomer, unassigned)
